Source: PubChem BioAssay
An excerpt weighted towards active compounds, which were near 2.5% of everything screened.
SIRT5 inh = sirtuin-5 (human) deacylase inhibition; Q9NXA8; Purified SirT5, succinyl-peptide AMC, trypsin-coupled fluorescence; inhibition, % at 15 µM; 330,000 compounds, 1.1% hits; in the data active means inhibition above about 15%; inconclusive means no clear call, values can overlap the other calls
ERAP1 inh = blocks human ERAP1 aminopeptidase activity | 340,000 compounds, 0.15% hits | Q9NZ08 | AID 652197 | recombinant ERAP1, Leu-AMC fluorescence, 60 min | inhibition, % at 10.7 µM;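 active means mean replicate inhibition of at least 30%, or all replicates individually reaching that 30% level; inactive means mean below 30% and not every replicate reaching it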
DENV2 CPE rescue = DENV2-induced cell death inhibition | DENV2-infected cells, cytopathic effect rescue, plate reader | CPE inhibition, % at 9.99 µM | 350,000 compounds, 1.7% hits; in the data active means CPE inhibition above about 20%, passing the limit was not always enough; inconclusive means no clear call, values can overlap the other calls; tested in BHK-21 cells
E-sel inducer = induces E-selectin expression in human endothelial cells. P16581. HUVEC E-selectin immunofluorescence imaging; normalized: neutral wells 0, TNF-alpha wells 100. activation, % at 7.58 µM. 260,000 compounds, 0.37% hits. AID 686992;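 active means mean E-selectin-positive cell signal at least 10% of the positive control, reached in at least 60% of replicates, without over 20% cell loss; inconclusive means no rule given, readout overlaps actives, possibly toxicity-flagged; inactive means the rest, including those meeting only one limit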
Target sequence (P16581 whole entry, looked up): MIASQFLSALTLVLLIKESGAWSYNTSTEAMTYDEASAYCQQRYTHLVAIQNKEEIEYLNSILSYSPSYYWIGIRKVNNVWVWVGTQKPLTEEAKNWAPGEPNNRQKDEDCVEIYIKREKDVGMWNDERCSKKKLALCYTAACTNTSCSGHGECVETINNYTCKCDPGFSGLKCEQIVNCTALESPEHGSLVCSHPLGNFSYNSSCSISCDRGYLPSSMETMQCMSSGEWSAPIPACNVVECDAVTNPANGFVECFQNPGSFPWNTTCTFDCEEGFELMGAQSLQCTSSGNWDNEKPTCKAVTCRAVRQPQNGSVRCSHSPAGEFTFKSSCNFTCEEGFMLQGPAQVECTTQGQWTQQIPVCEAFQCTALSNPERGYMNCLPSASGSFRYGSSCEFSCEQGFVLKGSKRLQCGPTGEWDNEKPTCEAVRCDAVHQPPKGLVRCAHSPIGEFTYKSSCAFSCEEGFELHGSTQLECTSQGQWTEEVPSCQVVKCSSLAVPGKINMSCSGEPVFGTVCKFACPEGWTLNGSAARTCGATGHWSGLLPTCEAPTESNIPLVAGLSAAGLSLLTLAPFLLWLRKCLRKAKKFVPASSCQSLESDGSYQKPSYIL
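System: HUVEC, human umbilical vein endothelial cells; quantity: 3,000 cells/well; buffer or medium: EGM-2 medium, gelatin-coated wells; dosing: single-point compound dose; detection: immunofluorescence imaging; evaluation: % PE-positive cells; benchmarks: TNF-alpha, DMSO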
PglD DTNB = PglD (C. jejuni) enzyme inhibition. purified PglD enzyme, DTNB colorimetric CoA detection. inhibition, % at 12.5 µM. 360,000 compounds, 0.098% hits; in the data active means inhibition above about 16%, passing the limit was not always enough; inconclusive means no clear call, values can overlap the other calls
Each line names hits and unclear results; the compound was inactive in the other large screens; ! = a repeat was not active.

CC(=O)c1cccc(CN2CCN(C3CCCC3)C(CCO)C2)c1 (stereo unspecified)	none (no result: ERAP1 inh, PglD DTNB)
COc1ccccc1S(=O)(=O)N1CCN(S(=O)(=O)c2ccccc2C#N)CC1	SIRT5 inh 91.4 (no result: E-sel inducer)
O=C(COc1ccc(F)cc1Br)N1CCN(S(=O)(=O)/C=C/c2ccccc2)CC1	none
Nc1ncnc2c1ncn2[C@@H]1O[C@H](CNS(=O)(=O)CCCCl)[C@@H](O)[C@H]1O	DENV2 CPE rescue inconclusive
C[C@@H]1CN([C@@H](C)CO)C(=O)c2cc(NS(=O)(=O)c3cccs3)ccc2O[C@@H](C)CCCCO[C@H]1CN(C)Cc1ccc(C(F)(F)F)cc1	none
COc1cccc(C(=O)Nc2ccc3c(c2)C(=O)N(C)C[C@@H](OC)[C@@H](C)CN(CCc2ccccc2)[C@@H](C)CO3)c1	SIRT5 inh 15 (no result: ERAP1 inh)
CCCNC(=O)N1CC2(CCN(C(=O)COC)CC2)c2c(n(C)c3cc(OC)ccc23)[C@@H]1CO	DENV2 CPE rescue 69.8 (no result: SIRT5 inh, ERAP1 inh, PglD DTNB)
CC(C)NC(=O)Nc1ccc2c(c1)C(=O)N([C@H](C)CO)C[C@@H](C)[C@@H](CN(C)Cc1ccc(-c3ccccc3)cc1)O2	SIRT5 inh 16
Cc1cn(CC(=O)NCc2ccccc2)c(=O)[nH]c1=O	SIRT5 inh 20 (no result: ERAP1 inh)
Cc1cc(C2C(=O)c3ccccc3C2=O)c(C)c(C)c1C	SIRT5 inh 19 (no result: PglD DTNB)
COc1cc(CCCN2C(=O)C(=O)NC[C@@H]2Cc2ccc(O)cc2)cc(OC)c1OC	none
C[C@H](CO)N1C[C@H](C)[C@@H](CN(C)CC2CCCCC2)Oc2ccc(NC(=O)Cn3cnnn3)cc2C1=O	SIRT5 inh 15.3!, DENV2 CPE rescue inconclusive
CC(C)(C)[C@@H]1C=C(C(=O)N2CCN(Cc3ccc4c(c3)OCO4)CC2)O[C@H](OCc2ccc(CO)cc2)C1	DENV2 CPE rescue 34!
COc1ccc(OC)c(C(=O)CSc2nc3ccccc3n2CC(=O)NC(C)(C)C)c1	none (no result: SIRT5 inh, ERAP1 inh, DENV2 CPE rescue, E-sel inducer)
COc1ccc(NC(=S)NNc2ccc(S(=O)(=O)Nc3ccccc3C(=O)O)cc2[N+](=O)[O-])cc1	SIRT5 inh 16.8 (no result: E-sel inducer, PglD DTNB)
Cc1ccc(C(=O)Nc2nc(-c3ccccn3)cs2)o1	none (no result: E-sel inducer, PglD DTNB)
C[C@@H]1CN([C@@H](C)CO)C(=O)Cc2cc(NC(=O)Cc3ccccc3)ccc2O[C@H]1CN(C)Cc1ccc(-c2ccccc2)cc1	none
O=C(NC1CCCCC1)N1CC2(C1)[C@H](c1ccccc1)[C@H](CO)N2CC1CCOCC1	none (no result: PglD DTNB)
O=C(NN1C(=O)C2C3C=CC(O3)C2C1=O)c1cccc(O)c1 (stereo unspecified)	none (no result: SIRT5 inh, E-sel inducer, PglD DTNB)
CC(C)NC(=O)C1C(c2ccc(C(F)(F)F)cc2)=Nc2ccccc2N1C(=O)c1ccco1 (stereo unspecified)	ERAP1 inh 44 (no result: SIRT5 inh, PglD DTNB)
CN(C)S(=O)(=O)c1cccc(C(=O)NCC2(N3CCOCC3)CCCCC2)c1	none
CN(C)Cc1cn(CC[C@H]2CC[C@H](NC(=O)Nc3ccccc3F)[C@H](CO)O2)nn1	DENV2 CPE rescue inconclusive
N#C[C@H]1[C@@H](c2ccc(C3=CCCCC3)cc2)[C@@H](CO)N1C(=O)Nc1ccccc1F	none
CC(C)NC(=O)Nc1ccc2c(c1)C(=O)N([C@H](C)CO)C[C@@H](C)[C@H](CN(C)Cc1ccc(C(F)(F)F)cc1)OCCCC[C@@H](C)O2	DENV2 CPE rescue 32 (no result: E-sel inducer)
Cc1ccc(S(=O)(=O)Nc2ccc(N(C)C)cc2)cc1	SIRT5 inh 112.0 (no result: E-sel inducer, PglD DTNB)
CC(C)NC(=O)N1[C@H](CO)[C@H](c2ccc(-c3ccc(F)cc3)cc2)[C@@H]1C#N	DENV2 CPE rescue 35
CCN(Cc1ccccc1)S(=O)(=O)c1ccc(C(=O)N(CCCN(C)C)c2nc3cc(C)cc(C)c3s2)cc1	DENV2 CPE rescue 78 (no result: E-sel inducer)
Cc1ccc(S(=O)(=O)Nc2ccc3c(c2)C(=O)N([C@H](C)CO)C[C@H](C)[C@@H](CN(C)Cc2ccc(C(F)(F)F)cc2)OCCCC[C@@H](C)O3)cc1	none (no result: E-sel inducer)
CCN(CC)CCN1C(=O)C2C(C(=O)Nc3cccc(C)c3)C3C=CC2(O3)C1C(=O)NC1CCCC(C)C1C (stereo unspecified)	SIRT5 inh 19 (no result: E-sel inducer)
Cc1ccc(S(=O)(=O)N2CCCCC2)cc1NC(=O)c1cc(=O)[nH]c2ccccc12	DENV2 CPE rescue 77 (no result: E-sel inducer)
COc1ccccc1NS(=O)(=O)c1cccc(C(=O)NCC(c2ccccc2OC)N2CCCC2)c1 (stereo unspecified)	SIRT5 inh 15.4 (no result: E-sel inducer)
O=C(c1ccc[nH]1)N1O[C@@H]2C=C[C@H]1C2	DENV2 CPE rescue 61.6 (no result: SIRT5 inh, ERAP1 inh)
C[C@@H]1CCCCO[C@@H](CN(C)S(C)(=O)=O)[C@H](C)CN([C@H](C)CO)C(=O)c2cc(NC(=O)NC3CCCCC3)ccc2O1	none
CC(C)NC(=O)Nc1cccc2c1O[C@@H](CN(C)S(=O)(=O)c1ccc(F)cc1)[C@H](C)CN([C@@H](C)CO)C2=O	none
Cc1cccc(N(Cc2ccc(Cl)cc2)S(C)(=O)=O)c1	none
O=C(C[C@H]1CC[C@@H]2[C@H](COC[C@H](O)CN2CC2CCOCC2)O1)N1CCOCC1	DENV2 CPE rescue 49
COC(=O)[C@]12CCCCC=C1N(Cc1ccc(Cl)cc1Cl)C(=O)[C@H](CC(=O)NCC13CC4CC(CC(C4)C1)C3)C2	none (no result: PglD DTNB)
CC(=O)N[C@H]1C=C[C@H](CC(=O)NCc2ccc(Cl)cc2)O[C@H]1CO	DENV2 CPE rescue 32.0
CCCCCCCC(=O)O	DENV2 CPE rescue inconclusive (no result: E-sel inducer)
O=C(OCC(=O)N1CCN(c2ccccc2)CC1)c1ccncc1	none
CCCNC(=O)[C@H]1N[C@H]2c3ccc(C4=CCCCC4)c(=O)n3C[C@H]2[C@@H]1CO	SIRT5 inh 17
Cc1noc(C)c1S(=O)(=O)N(C)C[C@@H]1Oc2ccc(NC(=O)Cn3cnnn3)cc2C(=O)N([C@@H](C)CO)C[C@@H]1C	SIRT5 inh 23.1
CN1CCN(C(=O)C[C@H]2CC[C@@H]3[C@H](COc4ccc(NC(=O)C5CCC5)cc4C(=O)N3C)O2)CC1	none (no result: PglD DTNB)
O=C(NC1CCS(=O)(=O)C1)C1C2CC3CC(C2)CC1C3 (stereo unspecified)	none (no result: PglD DTNB)
CC1CCN(S(=O)(=O)c2ccc3c(c2)oc(=O)n3C)CC1	none (no result: E-sel inducer)
COc1ccc(CC(=O)OC(C)C(=O)Nc2ccc(Cl)cn2)cc1 (stereo unspecified)	none (no result: E-sel inducer)
Cc1ccc(-c2ccc([C@@H]3[C@H](CO)N4CCCCN(C(=O)Nc5cccc(F)c5)C[C@@H]34)cc2)cc1	none (no result: E-sel inducer)
COc1cccc(S(=O)(=O)N(C)C[C@@H]2Oc3ncccc3C(=O)N([C@H](C)CO)C[C@@H]2C)c1	ERAP1 inh 46
COCCCN1C(=O)[C@@]2(Cc3ccccc31)c1ccccc1C(=O)N(Cc1ccccc1)[C@H]2c1ccc(CO)cc1	DENV2 CPE rescue 23 (no result: E-sel inducer)
CCOC(=O)c1ccc(N2C(=O)C(CC(N)=O)N(NC(=O)c3cccc(F)c3)C2=S)cc1 (stereo unspecified)	none
COc1ccc(C(=O)NC2CC3CCCC(C2)N3Cc2ccccc2)cc1 (stereo unspecified)	none (no result: E-sel inducer)
C[C@@H]1CN([C@H](C)CO)C(=O)c2cc(NC(=O)Nc3ccc(F)cc3)ccc2O[C@@H](C)CCCCO[C@H]1CN(C)C	DENV2 CPE rescue 41.8
CC(C)c1cc(=O)n2[nH]c(SCc3ccccc3Cl)nc2n1	none
C[C@@H]1CN([C@H](C)CO)C(=O)c2cc(NC(=O)Cn3cnnn3)ccc2O[C@@H]1CN(C)C(=O)Nc1ccc(C(F)(F)F)cc1	DENV2 CPE rescue 59
C[C@@H]1CCCCO[C@H](CN(C)C(=O)C2CCCCC2)[C@@H](C)CN([C@H](C)CO)C(=O)c2cc(NS(=O)(=O)c3ccc(Cl)cc3)ccc2O1	none
Cc1ccccc1-c1ccc([C@H]2[C@@H](CO)N3CCCCN(C(=O)Nc4cccc(F)c4)C[C@@H]23)cc1	none
COc1ccc(-c2ccc([C@@H]3[C@H]4CN(C(=O)C5CC5)CC(=O)N4[C@H]3CO)cc2)cc1	DENV2 CPE rescue 31 (no result: PglD DTNB)
C[C@H](CO)N1C[C@H](C)[C@@H](CN(C)C(=O)Nc2ccc(F)cc2)Oc2ncc(C3=CCCC3)cc2C1=O	DENV2 CPE rescue 26.6 (no result: SIRT5 inh)
